Test results: ChEMBL document CHEMBL1137088, “Distamycin analogues with enhanced lipophilicity: synthesis and antimicrobial activity” (2004)
≈ marks a conversion by molar mass, not a printed value. Calls of active or inactive are those of the source. No cut-off for these calls is given here.

How the values were obtained:
[1] = Antibacterial activity against Enterobacter cloacae NCTC 10005 strain; assay type: functional
[2] = tested on: Staphylococcus aureus; assay: Antibacterial activity against Staphylococcus aureus NCTC 6571 strain.; assay type: functional
[3] = tested on: Enterococcus faecalis; assay: Antibacterial activity against Streptococcus faecalis NCTC 775 strain.; assay type: functional
[4] = tested on: Mycolicibacterium fortuitum; assay: Antibacterial activity against Mycobacterium fortuitum NCTC 10394 strain.; assay type: functional
[5] = tested on: Klebsiella aerogenes; assay: Antibacterial activity against Klebsiella aerogenes WRL CN 345 strain.; assay type: functional, WRL CN 375; conditions: Klebsiella aerogenes, WRL CN 375; read-out: MIC
[6] = tested on: Proteus vulgaris; assay: Antibacterial activity against Proteus vulgaris NCTC 4175 strain.; assay type: functional
[7] = tested on: Staphylococcus aureus; assay: Antibacterial activity against methicillin-resistant Staphylococcus aureus (MRSA) PHLS M1 strain.; assay type: functional
How it was run: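 Read-out is the minimum inhibitory concentration, reported in µM. Amoxycillin is tested alongside as the reference antibiotic.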

[8] = tested on: Aspergillus niger; assay: Antifungal activity against Aspergillus niger IMI17454 strain.; assay type: functional; conditions: Aspergillus niger; read-out: MIC
[9] = tested on: Klebsiella aerogenes; assay: Antibacterial activity against Klebsiella aerogenes WRL CN 345 strain; na = not active; assay type: functional, organism-based
[10] = Antifungal activity against Candida albicans NCPF 3179 strain; na = not active; assay type: functional
[11] = tested on: Escherichia coli; assay: Antibacterial activity against Escherichia coli NCTC 9001 strain.; assay type: functional, organism-based
[12] = tested on: Staphylococcus aureus; assay: Antibacterial activity against Staphylococcus aureus NCTC 6571 strain; na = not active; assay type: functional, organism-based
[13] = tested on: Mycolicibacterium fortuitum; assay: Antibacterial activity against Mycobacterium fortuitum NCTC 10394 strain; na = not active; assay type: functional, organism-based
[14] = tested on: Aspergillus nidulans; assay: Antifungal activity against Aspergillus nidulans CABI 0160037 strain; assay type: functional
[15] = tested on: Enterococcus faecalis; assay: Antibacterial activity against Streptococcus faecalis NCTC 775 strain; na = not active; assay type: functional, organism-based
[16] = Antibacterial activity against Proteus vulgaris NCTC 4175 strain; na = not active; assay type: functional
[17] = tested on: Candida albicans; assay: Antifungal activity against Candida albicans NCPF 3179 strain.; assay type: functional; conditions: Candida albicans; read-out: MIC
[18] = tested on: Enterobacter cloacae; assay: Antibacterial activity against Enterobacter cloacae NCTC 10005 strain.; assay type: functional, organism-based
[19] = tested on: Aspergillus niger; assay: Antifungal activity against Aspergillus niger IMI17454 strain; na = not active; assay type: functional
[20] = tested on: Staphylococcus aureus; assay: Antibacterial activity against MRSA PHLS M1 strain; na = not active; assay type: functional, organism-based

`CC1(C)S[C@@H]2[C@H](NC(=O)[C@H](N)c3ccc(O)cc3)C(=O)N2[C@H]1C(=O)O` [AMOXICILLIN] gave an MIC [1] of 4 µM (≈ 1.46 µg/mL), an MIC [2] of 0.49 µM (≈ 0.179 µg/mL) and an MIC [3] of 0.49 µM (≈ 0.179 µg/mL). For the same compound, the MIC [4] was 16.1 µM (≈ 5.88 µg/mL), the MIC [5] was 8.1 µM (≈ 2.96 µg/mL) and the MIC [6] was 4 µM (≈ 1.46 µg/mL). For the same compound, the MIC [7] was 16.1 µM (≈ 5.88 µg/mL).

For `Cc1oc(CNC(=O)c2cc(NC(=O)c3cc(NC=O)cn3C)cn2C)nc1C(=O)NCCCN(C)C`, the MIC [1] was 160 µM (not active) (≈ 82 µg/mL), the MIC [8] was 160 µM (not active) (≈ 82 µg/mL) and the MIC [9] was “inactive”. For the same compound, the MIC [10] was “inactive”, the MIC [11] was “inactive” and the MIC [12] was “inactive”. The MIC [13] was “inactive”, the MIC [14] was 160 µM (not active) (≈ 82 µg/mL) and the MIC [15] was “inactive”. The MIC [16] was “inactive” and the MIC [7] was 160 µM (not active) (≈ 82 µg/mL).

`CN[C@@H]1[C@H](O[C@H]2[C@H](O[C@H]3[C@H](O)[C@@H](O)[C@H](N=C(N)N)[C@@H](O)[C@@H]3N=C(N)N)O[C@@H](C)[C@]2(O)C=O)O[C@@H](CO)[C@H](O)[C@H]1O` [STREPTOMYCIN] gave an MIC [2] of 10.8 µM (≈ 6.28 µg/mL).

For `CC(C)c1sc(NC(=O)c2cc(NC=O)cn2C)nc1C(=O)Nc1cc(C(=O)NCCCN(C)C)n(C)c1`, the MIC [1] was 9.5 µM (≈ 5.16 µg/mL), the MIC [2] was 4.8 µM (≈ 2.6 µg/mL) and the MIC [8] was 38.1 µM (≈ 20.7 µg/mL). For the same compound, the MIC [3] was 9.5 µM (≈ 5.16 µg/mL), the MIC [11] was “inactive” and the MIC [4] was 19 µM (≈ 10.3 µg/mL). It also gave an MIC [17] of 38.1 µM (≈ 20.7 µg/mL), an MIC [5] of 38.1 µM (≈ 20.7 µg/mL) and an MIC [14] of 9.5 µM (≈ 5.16 µg/mL). The MIC [16] was “inactive” and the MIC [7] was 19.1 µM (≈ 10.4 µg/mL).

With `COc1cccc(C(=O)Nc2cc(C(=O)Nc3cc(C(=O)Nc4cc(C(=O)NCCCN(C)C)n(C)c4)n(CCC(C)C)c3)n(C)c2)c1` the MIC [2] was 16.2 µM (≈ 10.7 µg/mL), the MIC [9] was “inactive” and the MIC [3] was 16.2 µM (≈ 10.7 µg/mL). The MIC [18] was “inactive”, the MIC [10] was “inactive” and the MIC [11] was “inactive”. The MIC [4] was 32.4 µM (≈ 21.3 µg/mL), the MIC [19] was “inactive” and the MIC [16] was “inactive”. The MIC [7] was 2 µM (≈ 1.32 µg/mL).

In the case of `Cc1sccc1C(=O)Nc1cc(C(=O)Nc2cc(C(=O)Nc3cc(C(=O)NCCCN(C)C)n(C)c3)n(C)c2)n(C)c1`, the MIC [8] is reported as 141 µM (≈ 83.6 µg/mL), the MIC [3] is reported as 141 µM (≈ 83.6 µg/mL) and the MIC [18] is reported as “inactive”. For the same compound, the MIC [10] was “inactive”, the MIC [11] was “inactive” and the MIC [4] was 35.4 µM (≈ 21 µg/mL). For the same compound, the MIC [12] was “inactive”, the MIC [5] was 70.8 µM (≈ 42 µg/mL) and the MIC [14] was 70.8 µM (≈ 42 µg/mL). The MIC [16] was “inactive” and the MIC [7] was 141 µM (≈ 83.6 µg/mL).

`CN(C)CCCNC(=O)c1cc(NC(=O)c2cc(NC(=O)c3cc(NC=O)cn3C)cn2CC2CC2)cn1C` showed an MIC [1] of 76.9 µM (≈ 41.3 µg/mL), an MIC [2] of 153 µM (≈ 82.1 µg/mL) and an MIC [3] of 76.9 µM (≈ 41.3 µg/mL). For the same compound, the MIC [11] was “inactive”, the MIC [4] was 38.4 µM (≈ 20.6 µg/mL) and the MIC [17] was 76.9 µM (≈ 41.3 µg/mL). For the same compound, the MIC [5] was 38.4 µM (≈ 20.6 µg/mL), the MIC [19] was “inactive” and the MIC [14] was 153 µM (≈ 82.1 µg/mL). The MIC [16] was “inactive” and the MIC [7] was 76.9 µM (≈ 41.3 µg/mL).

With `CC(C)n1cc(NC(=O)c2cc(NC(=O)c3cc(NC=O)cn3C(C)C)cn2C)cc1C(=O)NCCCN(C)C` the MIC [9] was “inactive”, the MIC [18] was “inactive” and the MIC [11] was “inactive”. For the same compound, the MIC [12] was “inactive”, the MIC [17] was 75 µM (≈ 41.5 µg/mL) and the MIC [19] was “inactive”. The MIC [13] was “inactive”, the MIC [14] was 150 µM (≈ 82.9 µg/mL) and the MIC [15] was “inactive”. For the same compound, the MIC [16] was “inactive” and the MIC [7] was 150 µM (≈ 82.9 µg/mL).

In the case of `CC(=O)Nc1cc(C(=O)Nc2cc(C(=O)Nc3nc(C(=O)NCCCN(C)C)c(C(C)C)s3)n(C)c2)n(C)c1`, the MIC [8] is reported as 74.5 µM (≈ 41.5 µg/mL), the MIC [9] is reported as “inactive” and the MIC [3] is reported as 74.5 µM (≈ 41.5 µg/mL). The MIC [20] was “inactive”, the MIC [18] was “inactive” and the MIC [10] was “inactive”. The MIC [11] was “inactive”, the MIC [12] was “inactive” and the MIC [13] was “inactive”. For the same compound, the MIC [16] was “inactive”.

In the case of `COc1cccc(C(=O)Nc2cc(C(=O)Nc3cc(C(=O)Nc4cc(C(=O)NCCCN5CCN(C)CC5)n(C)c4)n(CCC(C)C)c3)n(C)c2)c1`, the MIC [1] is reported as 121 µM (≈ 86.4 µg/mL), the MIC [2] is reported as 60 µM (≈ 42.8 µg/mL) and the MIC [8] is reported as 121 µM (≈ 86.4 µg/mL). For the same compound, the MIC [3] was 60.4 µM (≈ 43.1 µg/mL), the MIC [11] was “inactive” and the MIC [4] was 121 µM (≈ 86.4 µg/mL). It also gave an MIC [17] of 121 µM (≈ 86.4 µg/mL), an MIC [5] of 121 µM (≈ 86.4 µg/mL) and an MIC [6] of 121 µM (≈ 86.4 µg/mL). For the same compound, the MIC [14] was 30.2 µM (≈ 21.6 µg/mL) and the MIC [7] was 121 µM (≈ 86.4 µg/mL).

With `CC(=O)Nc1cc(C(=O)Nc2cc(C(=O)Nc3cc(C(=O)NCCCN4CCN(C)CC4)n(C)c3)n(CCC(C)C)c2)n(C)c1` the MIC [20] was “inactive”, the MIC [18] was “inactive” and the MIC [10] was “inactive”. The MIC [11] was “inactive”, the MIC [4] was 136 µM (≈ 84.6 µg/mL) and the MIC [12] was “inactive”. For the same compound, the MIC [5] was 136 µM (≈ 84.6 µg/mL), the MIC [19] was “inactive” and the MIC [6] was 136 µM (≈ 84.6 µg/mL). The MIC [14] was 136 µM (≈ 84.6 µg/mL) and the MIC [15] was “inactive”.

In the case of `CC(C)c1sc(NC(=O)c2cc(NC(=O)c3cc(NC=O)cn3C)cn2C)nc1C(=O)NCCCN(C)C`, the MIC [1] is reported as 76.2 µM (≈ 41.4 µg/mL), the MIC [2] is reported as 4.7 µM (≈ 2.55 µg/mL) and the MIC [8] is reported as 76.1 µM (≈ 41.3 µg/mL). For the same compound, the MIC [3] was 9.5 µM (≈ 5.16 µg/mL), the MIC [11] was “inactive” and the MIC [4] was 19 µM (≈ 10.3 µg/mL). For the same compound, the MIC [17] was 76.1 µM (≈ 41.3 µg/mL), the MIC [5] was 76.2 µM (≈ 41.4 µg/mL) and the MIC [6] was 9.5 µM (≈ 5.16 µg/mL). The MIC [14] was 76.1 µM (≈ 41.3 µg/mL) and the MIC [7] was 38.1 µM (≈ 20.7 µg/mL).
